These results are taken from the RNAGym collection of RNA variant scans (doi:10.1126/science.aae0568).

B1: tRNA (parent)
chain: GUUCCGUUGGCGUAAUGGUAACGCGUCUCCCUCCUAAGGAGAAGACUGCGGGUUCGAGUCCCGUACGGAACG

This sample holds only a part of the variants without activity.

In this series the parent is B1. Briefly: yeast fitness relative to wild type (ratio to wild type); higher = fitter; tRNA-Arg(CCU), competitive growth, 37 C, YPD. In short, it runs like this: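 For this measurement, the tRNA-Arg(CCU) gene was varied by chemical synthesis at a 3% per-site mutation rate across 69 sites, and each variant was placed at the native genomic locus in Saccharomyces cerevisiae. The pooled strains went through a 24-hour competition in YPD at 37°C in six parallel replicates, with amplicons from start and end populations read by 100-nucleotide paired-end sequencing. Darwinian fitness relative to wild type followed from the change in each genotype's frequency. Genotypes needed ≥ 100 starting reads, and estimates < 0.5 were set to 0.5.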
In the case of GGUCCGUUGGCAUAAUGGUAACGCGUCUCCCUCCCAAGGAGAAGACUGCGGGUUCGAGUCCCGUACGGAACG [U2G G12A U35C], the yeast fitness was at most 0.5.
In the case of GUUCCGUUGGGGUAAUGGUAACGCGUCUCCCUCCUAAGGAGAUGGCCGCGGGUUCGAGUCCCGUACGGAACG [C11G A43U A45G U47C], the yeast fitness is at most 0.5.
In the case of GUUCCGUCCGCGUAAUGGUAACGCGUCUCCCUCCUAAGGAGAAGACUGUGGGUUCGAGUCCCGUACGGAACG [U8C G9C C49U], the yeast fitness is at most 0.5.
With GUUCCGUUGGCGUAAUCGUAACGCGUCUCCCUCCUAAGGAGCAGACUGCGGGUUUGAGUCCCGUACGGAACG [G17C A42C C55U], the yeast fitness was at most 0.5.
The result for GUUCCGUGGGCGUAAUGGUAACGCGUCUCCCUCCUAAGGAGAAGUCUGCAGGUUCGAGUCCCGUACGGCACG [U8G A45U G50A A69C] reads at most 0.5; that for GUUCCGUUGGCGUAAUGGUAACGCGUCACCCUCCUACGGAGAAGACUGCGGGUUCGAGUCCCGUACGGAACG [U28A A37C], 0.657; that for GUUCCGUUGGCGUAAUGGUAACGCGUCUGCCUCCUUAGGAGGAGACUGCGGGUUAGAGUCCCGUACGGAACG [C29G A36U A42G C55A], at most 0.5.
Consider GUUCCAUUGGCGUACUGGUAACGCGUAUCCCUCCUAAGGAGAAGACUGCGGGUUCGAGUCGCGCACGGAUCG [G6A A15C C27A C61G U64C A70U], for which the yeast fitness was at most 0.5.
Consider GUUCCGUUGGCGUAGUGGUAACCCGUCUCACUCCUAAGGAGCAGACUGCGCGUUCGAGUCACGUACAGAACG [A15G G23C C30A A42C G51C C61A G67A], for which the yeast fitness is at most 0.5.
The same measure for GUUCCGUUGGCGUAAUAGUAACGCGUCUCCCUCCUACGGAGAAGACUGCGGAUUCAAGUCCCCUACGGAACG [G17A A37C G52A G56A G63C]: at most 0.5.
Consider GUUCCGUUGGCGUAAUGGUAACGCGUCAUCCUCCUAAGGAGAAGCCUGCGGGUUCGAGUCCCGUACGGCACG [U28A C29U A45C A69C], for which the yeast fitness was found to be 0.541.
For the variant GUUCCGUUGGCGUAAUGGUAACGCGUCUACCUCCUAUGGAGAAGACUGCGGGUUCGAGUCCCGUUCGGAACG [C29A A37U A65U], the yeast fitness is at most 0.5.
The same measure for GUUACGUUGGCGUAAUGGUAACGCGUCUCCCUCCUAAGGAACAGACUGCGGGUUCGAGACCCGUACGGAACG [C4A G41A A42C U59A]: at most 0.5.
As for GUUCCGUUGGCGUAAUGGUAACGCGUCUCCCUAUUAAGGAGAAGACUGCGGAUUCGGGUCCCGUACGGAACG [C33A C34U G52A A57G], the yeast fitness was at most 0.5.
With GUUCCGUUGGGGUAAUGGUAACGCGUCUCCCGUCUAUGGAGAAGACUGCGGGUUCGAGUCCCGUACGGAACG [C11G U32G C33U A37U], the yeast fitness is at most 0.5.
Take GUCCCGUUGGCGUAAUGGGAACGCGUCUCCCUCCUAAGGAGAAGACUGCGGGUUCGAGUCUCGUACGGAACG [U3C U19G C61U]: the yeast fitness was at most 0.5.
The same measure for GUUCCGUUGGGGUAAUGGUAACGCGUCUCCCUCCUCAGGAGAAGACUGCGGGUUCAAGUCCCGUACGGUACG [C11G A36C G56A A69U]: at most 0.5.
The same measure for GUUCCGUUGGCGUAAUGGUAACGCGUCUCCCUCUUAAGGAGAAGACUGCGGGUUCGAGUCCCGUACGGAUCG [C34U A70U]: 0.662; for GUUCCGUUGGCGUAGUGGUAAUGCGUCUCCCUCCUAAGGAGAAGACUGCGGGUUCGAGUCCCGUACGGAACG [A15G C22U]: 0.871; for GUUCCGUUGGAGUAAUGGUAACGCGUCUCCCUCCUAAGGAGGUGAUUGCGGGUUCGAGUCCCGUACAGCACG [C11A A42G A43U C46U G67A A69C]: at most 0.5.
With GUUGCGUUGGCGUAAUGGUAACGCGUCUCUCUCCUAAGGAGUAGACUGCCGGUUCGAGUCCAGUACGGAACG [C4G C30U A42U G50C C62A], the yeast fitness was 0.511.
Turning to GUUCCGUUGGCGUAAUGGUAACGCGUCUCUCUCCUAAGGAGACGACGGCGGGUGCGAGUCCCGUACGGAACG [C30U A43C U47G U54G], the yeast fitness came to 0.85.
The same measure for GUUCCGUUGGCGUAGUGGUAACGCGUCUCCCUCCUAAGGAGAAGACUGCGGGUUCGAGUCCCGUACGAAACG [A15G G68A]: 0.894.
The same measure for GAUCCGUUGGCGUAAUGGUGACGCGUCUUCCUACUAAGGAGAAGACUGCGGGUUAGAGUGCCGUACGGAACG [U2A A20G C29U C33A C55A C60G]: at most 0.5; for GAUCCGUUGGCGUAAUGGUAACGCGUCUCCCUCCUAAGGAGAAGACUGCGGGUUUGAGUCCCGUACGGAACG [U2A C55U]: 0.661; for GUCCCGUUGCCGUAAUGGUAACGCGUCUCCCUCUUAAGGAGAAGACUGCGGGUUCGAGUCCCGUACGGAACG [U3C G10C C34U]: 0.586.
The same measure for GUUCCGUUGGCGUAAUGGUAACGCGUCUCCCUCCUGAGGAGAAGACUGCGGGUUCGAGUGCCGUACGGAGCG [A36G C60G A70G]: at most 0.5; for GUUCCGUUGGCGUAAUGGUAACGCGUCUCCCUCCUAAGGAGAAGACUGCGGGUCCGAGUCCCGUACCGAACG [U54C G67C]: 0.944.
GUUCGGUUGGCGUAAUGGCAACGCGUCUCCCUCCAAAGGAGACGACUGCGGGUUCGAGUCCCGUACGGAACG [C5G U19C U35A A43C]: the yeast fitness was at most 0.5.
With GUUCCGUUGGCGUAAUGGUAACGCGUCUCUCUCGUAAGGAGAAGACUGCGGGCUCGAGUCCCGUACGGCACG [C30U C34G U53C A69C], the yeast fitness is at most 0.5.
As for GUUCCGUUGGCCUAAUGGUCACGCGUCUCCCUCCUAAGGAGACGACUGCGGGUUCGAGUCCCGUACGGAACG [G12C A20C A43C], the yeast fitness was at most 0.5.
GUUCCGUUGGAGUAAUGGUAGCGCGUCUCCCUCCUAAGGAGAAGACUGCGGGUUCGAGUCCGGUAUGGAACG [C11A A21G C62G C66U]: the yeast fitness was at most 0.5.
For the variant GUUCCGUUGGCGUAAUGGUAACCCGUCGCCCUCCUAAGGAAUAGACUGCGGGUUCGAGACCCGUACGGAACG [G23C U28G G41A A42U U59A], the yeast fitness was at most 0.5.
Consider GUUCCGUUGGCGUAAUGGUAACGUGUCUCCCUCCUAAGGAGAAGGGUGCGGGUUGGAGUCCCGUACGGCACG [C24U A45G C46G C55G A69C], for which the yeast fitness was at most 0.5.
GUUCCGUUGGCGUAGUGGUAACGCGUCUCCCUCCUUAGGAGAAGACUGCGGGUUCGAGUCCCGUACGGAACG [A15G A36U]: the yeast fitness stood at 0.679.
As to GUUCCGUUGGCGUAAUGGUACUGCGUCUCCCUCCUAAGGAGAAGACUGCGGGUUCGAGUCCCGUACGGAACG [A21C C22U], the yeast fitness was determined as 0.664.
In the case of GCUCCGUUGGCGUAAUGGUAACGCGUUUCCCUCCUAAGGAGAAGAUUACGGGUUCGAGUCCCGUACGGAACG [U2C C27U C46U G48A], the yeast fitness is 0.636.
